# This is a sample that favours compounds with a hit; in the whole collection about 1.7% have one here.
# IDE act: human IDE activators in live cells, primary screen, fluorescence polarization, HEK cells, FAbeta-B substrate; Insulin-degrading enzyme (Homo sapiens), P14735; AID 493087, 2011; FAbeta-B cleavage; 0% vehicle, 100% cell-free pure enzyme wells; activation, % at 5.96 µM; hit rate 0.073% among 340,000;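 active = activation above the mean of all tested compounds plus 3 SD, set per screening campaign, cut at about 17% in these data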
# TPT1 inh: Candida albicans TPT1 enzyme inhibitors, primary screen, biochemical, fluorescence polarization | recombinant caTPT1, FP RNA substrate dephosphorylation | tRNA 2'-phosphotransferase TPT1 (Candida albicans SC5314) | inhibition, % at 5 µM | hit rate 0.81% among 300,000 | AID 1962, 2009;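 active = inhibition above the mean of all tested compounds plus 3 SD, set per screening campaign, cut at about 24% in these data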;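 note: plate controls were DMSO alone for no effect and ferristatin control at 100 nM for full effect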
# HNF4A DNA FP: change in binding of human HNF4A to DNA, primary screen, biochemical, fluorescence polarization, FITC-DNA. Hepatocyte nuclear factor 4-alpha (Homo sapiens), P41235. 1 h. activity change, % at 10 µM. hit rate 0.3% among 360,000. AID 1224865, 2016; in the data active = activity change above about 30%, passing the limit was not always enough
# Target sequence (P41235 whole entry, looked up): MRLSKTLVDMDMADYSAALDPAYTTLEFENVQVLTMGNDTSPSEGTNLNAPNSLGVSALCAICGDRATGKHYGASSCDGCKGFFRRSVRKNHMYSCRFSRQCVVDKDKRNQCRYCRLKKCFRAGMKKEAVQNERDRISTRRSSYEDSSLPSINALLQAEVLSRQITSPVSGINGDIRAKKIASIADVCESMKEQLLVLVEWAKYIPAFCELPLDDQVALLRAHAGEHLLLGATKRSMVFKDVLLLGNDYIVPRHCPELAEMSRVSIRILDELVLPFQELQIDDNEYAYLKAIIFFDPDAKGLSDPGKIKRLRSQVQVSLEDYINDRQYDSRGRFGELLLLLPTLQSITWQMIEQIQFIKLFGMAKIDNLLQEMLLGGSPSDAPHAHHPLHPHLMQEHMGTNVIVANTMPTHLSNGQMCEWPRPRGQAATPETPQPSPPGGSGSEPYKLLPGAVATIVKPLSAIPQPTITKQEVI
# Rpn11 inh: Rpn11 (PSMD14) deubiquitinase inhibitors, primary screen, biochemical, fluorescence polarization, uHTS | 26S proteasome non-ATPase regulatory subunit 14 (Homo sapiens), O00487 | human 26S proteasome, Ub4-pepOG fluorescence polarization; 20S core pre-blocked with epoxomicin | inhibition, % at 20 µM | hit rate 0.59% among 360,000;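 active = inhibition at 20 µM, scaled to each plate's controls, above about 33%, limit read from the data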
# IDE cell inh: human IDE inhibitors in live cells, primary screen, fluorescence polarization, HEK cells, FAbetaB substrate; Insulin-degrading enzyme (Homo sapiens), P14735; FAbetaB cleavage; inhibition, % at 5.59 µM; hit rate 0.41% among 320,000;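 active = percent inhibition above the average of all tested compounds plus 3 SD, set per screening campaign, cut at about 16% in these data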;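 note: IDE supplied by intact live HEK cells; FP after avidin binding of uncleaved biotin substrate so inhibition keeps polarization high; 0% = DMSO wells and 100% = 60 µM reference IDE inhibitor Ii1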
# CSN inh: inhibitors of CSN-mediated cullin deneddylation, primary screen, biochemical, fluorescence polarization, uHTS; COP9 signalosome complex subunit 5 (Homo sapiens), Q92905; Purified CSN, SCF-Nedd8-OG deneddylation; inhibition, % at 12.5 µM; hit rate 0.38% among 360,000;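 active = pattern-corrected inhibition above about 35%, with an unprinted fluorescence ratio check between 0.5 and 1.5, limit read from the data, passing the limit was not always enough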;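 note: 0% = enzyme with substrate and 100% = substrate without enzyme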
#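 Assay system: Purified human Csn5 enzyme expressed in HEK293T cells | Amount: Enzyme 0.24 nM | Measured by: Fluorescence polarization readout | Medium: Tris/NaCl/DTT buffer, pH 7.5 | Compound dosing: One concentration, 12.5 µM, 0.25% DMSO | Times: 90 min incubation of compound, enzyme and substrate at room temperature | Control set: no-enzyme wells high, enzyme-with-substrate wells low | Read-out: % inhibition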
# The depositor's hits bear a star; · = not tested or not shown.
SMILES,IDE act,TPT1 inh,HNF4A DNA FP,Rpn11 inh,IDE cell inh,CSN inh
O=C(Nc1cccnc1)C1Cc2c(-c3ccco3)ccnc2O1 (stereo not given),·,·,1.8,-0.1,·,0.4
Cc1nnc2c3ccccc3c(-c3ccc(O)cc3)nn12,1.8,2.8,-1.6,-6.7,2.0,4.0
CS(=O)(=O)N(CC(=O)N1CCN(Cc2ccccc2)CC1)Cc1ccccc1,4.8,-2.1,-4.4,-3.1,-1.9,81.9*
Cc1ccc(-c2cc3nc(C)cc(C)n3n2)cc1,2.7,-1.6,-2.7,3.6,-0.7,-11.9
CCOC(=O)/C=c1\s/c(=C\c2ccc3cc(OC)ccc3c2)c(=O)n1CC(=O)NCc1ccc2c(c1)OCO2,1.2,1.7,64.2,·,0.9,59.8*
O=C1/C(=C/c2ccncc2)SC(=S)N1C1CCCCC1,-4.3,0.4,0.2,-12.8,-2.2,4.6
CCCC(=O)N1CCN(c2nc3ccc(Br)cc3s2)CC1,-8.5,-2.5,0.9,-8.8,14.9,-7.8
CCCCCCCCN1C(=O)[C@H](CC(=O)NCCCN2CCCC2=O)C[C@@]2(C(=O)OC)CCCCC=C12,·,·,-4.5,·,·,47.9*
Cc1ccc(Nc2nc3ccccc3n3nnnc23)cc1,2.9,5.7,-1.1,10.6,-0.6,7.0
O=C(NCc1ccccc1Cl)c1ccc2nc([C@H]3C[C@H](O)[C@@H](CO)O3)[nH]c2c1,·,·,-2.7,1.6,·,5.3
C#CCOCCOCCOCCNc1nc(N2CCN(C(=O)CCCCCCCCCCNC(=O)Cn3cc(C[C@@H](C)O)nn3)CC2)nc(N2CCN(C(=O)CCCCCCCCCCNC(=O)[C@H](CCCN=C(N)N)n3cc(C[C@@H](C)CC)nn3)CC2)n1,35.2*,0.3,160.0,84.1*,7.9,44.0*
Cc1ccc2nc3n(c(=O)c2c1)-c1ccc(Cl)cc1C(=O)NC3CC(C)C (stereo not given),·,·,·,·,-2.3,·
COc1cc2c(cc1OC)C(c1ccc(-c3cc(Cl)ccc3Cl)o1)=NCC2,-5.7,21.9,37.8*,-41.7,2.1,5.8
COc1ccc(-c2csc(Nc3ccc(S(N)(=O)=O)cc3)n2)cc1,-6.3,1.6,5.8,7.3,12.8,3.7
c1ccc(CNc2c3c(nc4ncnn24)CCC3)cc1,4.9,-3.7,62.8*,39.5,6.5,3.7
CC(C)C[C@H]1CN(CCCC[C@H]2CNC(=O)C(=O)N2Cc2ccccc2)C(=O)C(=O)N1CC1CCCCC1,·,·,-1.0,·,·,-6.1
COc1ccc(NC(=O)/C(=C\c2ccncc2)NC(=O)c2ccccc2)cc1,-1.4,-1.1,-2.9,3.5,5.2,49.5*
COC(=O)Cn1c(C)c(/C=C/c2cc[n+](C)cc2)c2ccccc21,-9.6,·,127.7,·,·,69.5*
C=CCN1C(=O)/C(=C/c2ccc(OC(C)=O)c(OCC)c2[N+](=O)[O-])SC1=S,-5.0,·,34.8,79.0*,·,34.6
Cc1sc2c(c1C)C(=O)/C(=C\Nc1ccncc1)S(=O)(=O)N2C,0.0,-1.7,6.5,4.9,4.4,35.0*
CCOC(=O)NC(c1cccc(Cl)c1)C1CCCCCC1=O (stereo not given),1.5,3.0,0.1,-13.9,-1.8,0.4
O=C(CCNS(=O)(=O)c1ccc(Br)cc1)NCc1cccs1,0.5,-1.5,-1.3,0.7,5.9,-1.2
Cn1c(=O)c2c(nc(CN3CCN(c4ccc(F)cc4)CC3)n2CCN2CCOCC2)n(C)c1=O,5.1,-2.9,74.9*,0.2,3.0,1.5
CCOC(=O)c1cc(-c2ccc(N3CCOCC3)cc2)nn1-c1ccccc1C(=O)O,4.9,3.0,-49.1,59.9*,1.1,29.6
COc1cc2c(cc1OC)C(O)=CC(=O)C2=O,·,·,-0.6,3.9,·,-4.0
CC1(C(=O)NS(=O)(=O)c2ccc(F)cc2F)CCN1C(=O)C1(c2ccc(Cl)cc2)CC1 (stereo not given),·,·,6.4,-5.7,·,-1.7
COc1ccc2c(c1)c1ccccc1n2C,4.2,-0.2,-1.4,-6.4,4.5,-1.4

# Source: PubChem BioAssay
